Screening results from PubChem.
Hits are enriched below; roughly 4.2% of the tested compounds scored in any of these assays.
TAAR1 antag = human TAAR1 antagonists, primary screen, Fluo-8 calcium fluorescence, CHO RD-HGA16 cells; Trace amine-associated receptor 1 (Homo sapiens), Q96RJ0; antagonist; inhibition, % at 3 µM; 1.5% of 360,000 active; AID 624466, 2012;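 active = inhibition above a per-plate cutoff, the mean inhibition of test compounds on that plate plus 3 SD, cut at about 49% in these data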;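 also: 0% = DMSO plus EC80 beta-PEA response and 100% = DMSO alone without agonist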
Target sequence (Q96RJ0 whole entry, looked up): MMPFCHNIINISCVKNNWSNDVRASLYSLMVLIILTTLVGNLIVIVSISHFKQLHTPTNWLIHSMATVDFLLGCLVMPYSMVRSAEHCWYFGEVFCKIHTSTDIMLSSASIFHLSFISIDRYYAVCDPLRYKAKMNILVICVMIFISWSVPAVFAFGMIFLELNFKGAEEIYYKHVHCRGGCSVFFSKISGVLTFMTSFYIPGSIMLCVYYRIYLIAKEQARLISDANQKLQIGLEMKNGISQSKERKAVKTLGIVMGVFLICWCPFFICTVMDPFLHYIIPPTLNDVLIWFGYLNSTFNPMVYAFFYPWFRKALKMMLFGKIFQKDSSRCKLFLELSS
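Material: RD-HGA16 CHO cells with stable hTAAR1 and Gα16; Dosing: single nominal final test compound concentration of 3 µM; Schedule: seeding 17-24 h prior, 75-min 37 °C, 30-min RT dye loading; Detection: kinetic Fluo-8 calcium fluorescence measurement; Measure: % inhibition from peak post-agonist over basal fluorescence ratio; Benchmarks: vehicle and agonist controls.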
TAAR1 agonist = human TAAR1 agonists, primary screen, Fluo-8 calcium fluorescence, CHO RD-HGA16 cells; Trace amine-associated receptor 1 (Homo sapiens), Q96RJ0; vehicle wells 0%, saturating PEA agonist 100%; AID 624467, 2012; 0.99% of 360,000 active; activation, % at 3 µM;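 active = activation above the mean activation of all test compounds in the run plus 3 SD, cut at about 38% in these data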
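Test system: RD-HGA16 (CHO) cells co-expressing Gα16 and hTAAR1 / Benchmarks: DMSO vehicle as 0%, PEA at EC100 as 100% / Repeats: no replicates (n 1) / Measure: % activation from peak over basal fluorescence ratio, DMSO-to-PEA scaled / Timing: 17-24 h plating, Fluo-8 75 min 37 °C, 30 min RT / Technique: kinetic Fluo-8 calcium fluorescence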
OX1R antag-1 = antagonists of human orexin 1 receptor (OX1R); Orexin/Hypocretin receptor type 1 (Homo sapiens), O43613; AID 485270, 2010; OX1R-expressing cells, FRET antagonist read-out; inhibition, % at 6.6 µM; 1.8% of 330,000 active; in the data active = inhibition mostly above about 38%, no sharp cut-off; inactive = mostly below about 40%;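 also: 0% = agonist challenge alone and 100% = reference antagonist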
Target sequence (O43613 whole entry, looked up): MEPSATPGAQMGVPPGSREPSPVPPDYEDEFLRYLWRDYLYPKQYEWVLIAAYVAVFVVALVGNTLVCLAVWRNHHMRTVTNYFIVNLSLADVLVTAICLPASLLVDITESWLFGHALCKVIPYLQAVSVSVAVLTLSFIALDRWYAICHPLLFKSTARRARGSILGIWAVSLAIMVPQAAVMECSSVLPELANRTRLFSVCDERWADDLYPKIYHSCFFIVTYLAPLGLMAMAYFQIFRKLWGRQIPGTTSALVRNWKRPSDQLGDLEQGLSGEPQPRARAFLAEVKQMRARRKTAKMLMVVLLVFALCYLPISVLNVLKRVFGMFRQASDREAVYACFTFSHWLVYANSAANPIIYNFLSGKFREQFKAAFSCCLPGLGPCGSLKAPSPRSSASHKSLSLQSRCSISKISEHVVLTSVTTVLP
CHO parental Ca = ATP-evoked calcium signal inhibitors, parental CHO, primary screen, counter-screen for OX1R antagonist project, cell-based, fluorescence, Fluo-8 calcium dye; 0.63% of 330,000 active; inhibition, % at 5.6 µM; AID 463079, 2010; parental CHO-K1, ATP-induced calcium, Fluo-8 fluorescence;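 active = inhibition above that plate's mean sample inhibition plus 3 SD, cut at about 26% in these data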;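 also: 0% = ATP-challenged DMSO wells and 100% = DMSO wells without ATP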
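Assay system: untransfected parental CHO cell line. Also added: ATP agonist challenge. Dosing: one dose, 5.6 µM nominal. Measured by: Fluo-8 fluorescence. Read-out: % inhibition. Benchmarks: ATP wells versus no-ATP DMSO wells. Repeats: no replicates.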
GalR3 antagonist = GalR3 antagonists in HEK293 cells, primary screen, cell-based, fluorescence readout. Galanin receptor type 3 (Homo sapiens), O60755. HEK293 GalR3-CNG cAMP membrane potential fluorescence; galR3 body fused to GalR1 C-terminus. inhibition, % at 3 µM. 0.44% of 360,000 active;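 active = inhibition above the screen-wide average plus 3 SD, cut at about 13% in these data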;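 also: forskolin and galanin both at EC90 stimulate the cells; cAMP rise reported by CNG channel membrane potential dye signal; 0% = forskolin plus galanin with DMSO and 100% = forskolin alone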
OX1R antag-2 = OX1R (HCRTR1) antagonists, primary screen, fluorescence, CHO/OX1R cells, Fluo-8 calcium, orexin A | Fluo-8 calcium fluorescence | AID 434989, 2010 | Orexin/Hypocretin receptor type 1 (Homo sapiens), O43613 | inhibition, % at 5 µM | 0.43% of 330,000 active;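 active = inhibition above its plate's threshold, mean inhibition of all tested compounds on the plate plus 3 SD, cut at about 37% in these data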;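 also: 0% = orexin A challenge wells and 100% = SB-334867-A antagonist wells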
TAAR1 ag conf = human TAAR1 agonists, retest of hits, confirmation, Fluo-8 calcium fluorescence, CHO RD-HGA16 cells | shares compounds with TAAR1 agonist | scaled: DMSO 0%, maximal phenethylamine 100% | activation, % at 3 µM | 82% of 2,400 active | AID 651783, 2012;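 active = activation above a cutoff set at the run's mean compound activation plus 3 SD, cut at about 39% in these data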
Ga16 nonsel ag = nonselective calcium mobilization agonists, CHO-Ga16 cells, counter-screen for hTAAR1 agonist project, cell-based, fluorescence, CHO-Ga16 parental line | shares compounds with TAAR1 agonist | Fluo-8 calcium fluorescence; normalized to maximal ATP response, DMSO zero | activation, % at 3 µM | 50% of 2,400 active;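 active = activation above the run cutoff, the mean activation over all tested wells plus 3 SD, cut at about 12% in these data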;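 also: 0% = DMSO wells and 100% = maximal ATP response on the peak over basal ratio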
TAAR1 desensitize = TAAR1 desensitization by agonist hits, confirmation, counter-screen for TAAR1 agonist project, cell-based, fluorescence, tachyphylaxis; inhibition, % at 3 µM; shares compounds with TAAR1 agonist; 46% of 2,400 active; CHO RD-HGA16 hTAAR1, Fluo-8 calcium, beta-PEA response inhibition;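 active = inhibition above the run cutoff, the mean inhibition of all test compounds plus 3 SD, cut at about 49% in these data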;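 also: beta-PEA stimulus applied at its EC80; loss of beta-PEA calcium signal after compound pretreatment read as receptor desensitization; 0% = DMSO with beta-PEA at EC80 and 100% = DMSO alone without agonist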
Ga16 nonsel ant = inhibition of ATP-evoked calcium response in CHO-Ga16 cells, counter-screen for TAAR1 agonist project, cell-based, fluorescence; AID 651952, 2012; inhibition, % at 3 µM; 39% of 2,400 active; shares compounds with TAAR1 agonist; CHO-Ga16 ATP-induced calcium, Fluo-8 fluorescence;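 active = inhibition above the plate's mean compound inhibition plus 3 SD, computed per plate, cut at about 22% in these data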;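 also: 0% = EC80 ATP with DMSO and 100% = DMSO wells without ATP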
* = called active by the depositor; . = no result given.

SMILES | TAAR1 antag | TAAR1 agonist | OX1R antag-1 | CHO parental Ca | GalR3 antagonist | OX1R antag-2 | TAAR1 ag conf | Ga16 nonsel ag | TAAR1 desensitize | Ga16 nonsel ant
COc1ccc(/C=N\N=C(N)N)cc1 | 5 | 21 | 34 | -7 | -1 | -3 | . | . | . | .
Cc1ccccc1N1CCN(C2CCCN(C(=O)COc3ccccc3)C2)CC1 (stereo unspecified) | -23 | 4 | 20 | -19 | -1 | -30 | . | . | . | .
Cc1ccc(N2C(=O)NC(=O)/C(=C\C=C\c3ccco3)C2=O)cc1C | 35 | 54* | 11 | -3 | -5 | -7 | 76* | 48* | 69* | 29*
COc1cccc(C)c1NC1=NCCO1 | 61* | 87* | . | . | 7 | . | 92* | 1 | 87* | -3
CN1CC(C(=O)c2ccccc2)C(c2ccccc2)C1 (stereo unspecified) | -31 | 55* | 13 | -12 | -9 | -33 | 76* | 3 | 28 | 7
CN1CC(C(=O)c2ccc(Cl)cc2)C(c2ccccc2F)C1 (stereo unspecified) | -8 | 45* | 4 | -26 | -5 | -18 | 74* | 5 | 34 | 13
CCCCN1C(=O)NC(=O)C2(Cc3c(nc4c(C)cccn4c3=O)N3CCc4ccccc4C32)C1=O (stereo unspecified) | 38 | 57* | 1 | -29 | -3 | -30 | 72* | 28* | 49* | 27*
O=C1NC(=O)N(c2ccccc2)C(=O)/C1=C/C=C/c1ccco1 | 40 | 57* | 2 | -6 | -1 | -17 | 30 | 13* | 22 | 2
COc1cc(CN2CCNCC2)cc(OC)c1OC | 8 | 3 | 10 | -5 | -10 | -1 | . | . | . | .
N[C@H](CO)Cc1ccccc1 | 14 | 52* | . | . | 0 | . | 74* | 1 | 37 | 9
Cc1cccc(C)c1-n1nnnc1C(C1CC1)N1CCC(n2c(=O)[nH]c3ccccc32)CC1 (stereo unspecified) | 19 | 2 | . | . | -4 | . | . | . | . | .
O=C(NCCN1CCC2(CC1)C(=O)NCN2c1ccccc1)c1ccc2ccccc2c1 | 105* | 112* | . | . | -5 | . | 91* | 66* | 107* | 101*
COC(=O)C1=C(c2ccc(F)cc2F)C[C@@H]2CC[C@H]1N2C(=O)NC(C)C | . | . | -3 | -19 | . | -14 | . | . | . | .
Cc1ccc(N2C(=O)NC(=O)/C(=C\C=C\c3ccco3)C2=O)cc1 | 39 | 33 | 10 | -8 | 4 | -5 | . | . | . | .
CC(=O)c1ccc2c(c1)C1C(Cl)C(Sc3ccccc3[N+](=O)[O-])CC1C(c1ccccc1)N2 (stereo unspecified) | -2 | 2 | 45 | -7 | -2 | -3 | . | . | . | .
N#Cc1ccc(NC(=O)CN2C(=O)NC3(CCCCCCC3)C2=O)cc1Cl | 10 | 2 | 12 | -5 | 4 | -11 | . | . | . | .
O=C(NCCN1CCC2(CC1)C(=O)NCN2c1ccccc1)c1ccc(F)cc1 | 100* | 98* | . | . | -9 | . | 63* | 50* | 95* | 79*
O=[N+]([O-])c1ccc(N2CCCC2)c(F)c1Br | 21 | 2 | 26 | 5 | -4 | -8 | . | . | . | .
O=c1c2ccccc2nc(-c2ccccc2)n1-c1ccccc1O | 2 | 0 | 5 | -7 | -12 | -4 | . | . | . | .
O=C(NCCN1CCC2(CC1)C(=O)NCN2c1ccccc1)c1ccc(Cl)cc1 | 105* | 108* | . | . | -8 | . | 92* | 72* | 106* | 100*
c1ccc2c(NC3=NCCS3)cccc2c1 | -1 | 43* | 27 | -31 | -3 | -40 | 82* | 15* | 47 | 5
CN1/C(=C\C=Nc2ccccc2)C(C)(C)c2ccccc21 | 1 | 14 | 17 | 27 | -3 | 18 | . | . | . | .
COc1ccc(CCNCc2ccncc2)cc1 | 0 | 46* | 12 | -17 | -2 | -17 | 67* | 3 | 28 | 5
COc1cccc(C(=O)C2CN(C)CC2c2ccc(Cl)cc2)c1 (stereo unspecified) | 0 | 4 | 19 | -10 | -7 | -13 | . | . | . | .
Cn1cccc1CNCCc1ccc(F)cc1 | 32 | 49* | 11 | -11 | -3 | -24 | 82* | 9 | 54* | 7
SMILES | TAAR1 antag | TAAR1 agonist | OX1R antag-1 | CHO parental Ca | GalR3 antagonist | OX1R antag-2 | TAAR1 ag conf | Ga16 nonsel ag | TAAR1 desensitize | Ga16 nonsel ant
O=[N+]([O-])[N-][n+]1cnn(Cc2ccc(Cl)cc2)c1 | -8 | 2 | 9 | 10 | -5 | -1 | . | . | . | .
Fc1ccc(CCNCc2ccccc2Cl)cc1 | -18 | 64* | 7 | -15 | -6 | -14 | 62* | 8 | 24 | 6
Cc1ccccc1CCNCc1cc2cccc(C)c2[nH]c1=O | 86* | 108* | 8 | -15 | -11 | -54 | 112* | 17* | 98* | 7
CCN(CC)c1ccc(N=Cc2c(O)n(-c3cc(OC)ccc3OC)c(=O)[nH]c2=O)cc1 | 1 | 12 | 9 | 1 | -3 | 8 | . | . | . | .
CCCCCN1C(=O)c2ccccc2[C@@]2(C(=O)OCC)Cc3cc(Cl)ccc3[C@@H]12 | -47 | -1 | . | . | -7 | . | . | . | . | .
Fc1ccccc1CCNCc1cccc2ccccc12 | 15 | 8 | 6 | -24 | -8 | -28 | . | . | . | .
